Results as given in ChEMBL document CHEMBL2331228, “Synthesis and insight into the structure-activity relationships of chalcones as antimalarial agents” (J Med Chem, 2013).
Values after ≈ are worked out from the molar mass of the structure shown.

Columns and labels:
[1] = test system: Plasmodium falciparum; assay: Antimalarial activity against schizont stage of chloroquine-sensitive Plasmodium falciparum 3D7 after more than 40 hrs by Giemsa staining-based light microscopic analysis; assay type: functional; details: 3D7, 40 h
Outline: (§1)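 Ring stages (5% D-sorbitol synchronized) of 3D7 were grown in RPMI with 10% FBS, gentamycin and Fungizone at 37 °C under CO2. They were exposed in duplicate to compound (DMSO stock, 5 mg/mL) at 2, 10 and 50 μg/mL, with 3% cell suspension and 1% parasitized cells, for >40 h. Giemsa-stained thin smears were counted for schizonts. MIC is the lowest concentration giving 100% inhibition of schizont maturation.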

[2] = test system: Plasmodium falciparum; assay: Antimalarial activity against schizont stage of chloroquine-sensitive Plasmodium falciparum 3D7 assessed as reduction in parasitemia at 50 ug/ml after more than 40 hrs by Giemsa staining-based light microscopy; assay type: functional; set-up: scale not given: the % may be the effect or the level left; outline: as §1

CC(C)=CCCC1(C)C=Cc2c(ccc(C(=O)/C=C/c3cccnc3)c2O)O1 (stereo unspecified)
MIC [1]: 5.33 µM (≈ 2 µg/mL)

COc1ccc(/C=C/C(=O)c2cc(CC=C(C)C)c(O)cc2O)cc1
MIC [1]: 28.6 µM (≈ 9.67 µg/mL)

CCOc1cc(F)ccc1/C=C/C(=O)c1ccc2c(c1O)C=CC(C)(C)O2
MIC [1]: 136 µM (≈ 50.1 µg/mL)

CC1(C)C=Cc2c(ccc(C(=O)/C=C/c3ccc(O)cc3)c2O)O1
MIC [1]: 155 µM (≈ 50.1 µg/mL)

CC1(C)C=Cc2c(ccc(C(=O)/C=C/c3ccc(F)cc3F)c2O)O1
Activity [2]: <100% | MIC [1]: > 146 µM

CC1(C)C=Cc2c(ccc(C(=O)/C=C/c3ccc(F)c(F)c3)c2O)O1
MIC [1]: 146 µM (≈ 50 µg/mL)

COc1ccc(/C=C/C(=O)c2ccc(O)c(CC=C(C)C)c2O)cc1O
MIC [1]: 28.2 µM (≈ 10 µg/mL)

COc1cc(/C=C/C(=O)c2cc(CC=C(C)C)c(O)cc2O)ccc1O
MIC [1]: 28.2 µM (≈ 10 µg/mL)

CC(C)=CCCC1(C)C=Cc2c(ccc(C(=O)/C=C/c3ccc(N(C)C)cc3)c2O)O1 (stereo unspecified)
Activity [2]: <100% | MIC [1]: > 120 µM

COc1ccccc1/C=C/C(=O)c1ccc2c(c1O)C=CC(C)(CCC=C(C)C)O2 (stereo unspecified)
MIC [1]: 124 µM (≈ 50.1 µg/mL)

CC(C)=CCCC1(C)C=Cc2c(ccc(C(=O)/C=C/c3ccc(OCCN4CCCCC4)cc3)c2OCCN2CCCCC2)O1 (stereo unspecified)
MIC [1]: 3.26 µM (≈ 2 µg/mL)

CC1(C)C=Cc2c(ccc(C(=O)/C=C/c3ccc([N+](=O)[O-])cc3)c2O)O1
Activity [2]: <100% | MIC [1]: > 142 µM

COc1ccc(/C=C/C(=O)c2cc(CC=C(C)C)c(O)cc2O)cc1O
MIC [1]: 28.2 µM (≈ 10 µg/mL)

CC(C)=CCCC1(C)C=Cc2c(ccc(C(=O)/C=C/c3ccc(Cl)cc3Cl)c2O)O1 (stereo unspecified)
Activity [2]: <100% | MIC [1]: > 113 µM

CC(C)=CCCC1(C)C=Cc2c(ccc(C(=O)/C=C/c3cccc([N+](=O)[O-])c3)c2O)O1 (stereo unspecified)
MIC [1]: 4.77 µM (≈ 2 µg/mL)

Cc1ccc2nc(Cl)c(/C=C/C(=O)c3ccc4c(c3O)C=CC(C)(C)O4)cc2c1
MIC [1]: 123 µM (≈ 50.1 µg/mL)

CC(C)=CCCC1(C)C=Cc2c(ccc(C(=O)/C=C/c3ccc(Cl)cc3)c2O)O1 (stereo unspecified)
Activity [2]: <100% | MIC [1]: > 123 µM

CC1(C)C=Cc2c(ccc(C(=O)/C=C/c3cnc4ccccc4c3)c2O)O1
Activity [2]: <100% | MIC [1]: > 140 µM

CC(C)=CCCC1(C)C=Cc2c(ccc(C(=O)/C=C/c3ccc(Br)cc3)c2O)O1 (stereo unspecified)
Activity [2]: <100% | MIC [1]: > 111 µM

CC(C)=CCCC1(C)C=Cc2ccc(O)c(C(=O)CCc3cc(C=O)ccc3O)c2O1 (stereo unspecified)
MIC [1]: 9.12 µM (≈ 3.84 µg/mL)

COc1ccc(/C=C/C(=O)c2ccc3c(c2O)C=CC(C)(C)O3)cc1OC
MIC [1]: 137 µM (≈ 50.1 µg/mL)

CC1(C)CCc2c(ccc(C(=O)/C=C/c3cccnc3)c2O)O1
MIC [1]: 32.4 µM (≈ 10 µg/mL)

CC(C)=CCCC1(C)C=Cc2c(ccc(C(=O)/C=C/c3ccc(C#N)cc3)c2O)O1 (stereo unspecified)
MIC [1]: 5.01 µM (≈ 2 µg/mL)

COc1ccccc1/C=C/C(=O)c1ccc2c(c1O)C=CC(C)(C)O2
Activity [2]: <100% | MIC [1]: > 149 µM

CC1(C)C=Cc2c(ccc(C(=O)/C=C/c3cccnc3)c2O)O1
MIC [1]: 32.6 µM (≈ 10 µg/mL)

CC1(C)C=Cc2c(ccc(C(=O)/C=C/c3ccc(F)cc3)c2O)O1
MIC [1]: 154 µM (≈ 50.1 µg/mL)

CC1(C)C=Cc2c(ccc(C(=O)/C=C/c3ccc(OCCN4CCCCC4)cc3)c2OCCN2CCCCC2)O1
MIC [1]: 3.67 µM (≈ 2 µg/mL)

CCOc1ccc(/C=C/C(=O)c2cc(CC=C(C)C)c(O)cc2O)cc1
MIC [1]: 28.4 µM (≈ 10 µg/mL)

CC(C)CCCC1(C)CCc2c(ccc(C(=O)/C=C/c3ccc(O)cc3)c2O)O1 (stereo unspecified)
MIC [1]: 127 µM (≈ 50.1 µg/mL)

CC1(C)C=Cc2c(ccc(C(=O)CCc3ccc(O)cc3)c2O)O1
MIC [1]: 30.9 µM (≈ 10 µg/mL)

COCOc1ccc(/C=C/C(=O)c2ccc3c(c2O)C=CC(C)(CCC=C(C)C)O3)cc1C=O (stereo unspecified)
MIC [1]: 21.6 µM (≈ 10 µg/mL)

COCOc1ccc(/C=C/C(=O)c2c(O)c3c(c4c2OC(C)(CCC=C(C)C)C=C4)OC(C)(CCC=C(C)C)C=C3)cc1C(OC)OC (stereo unspecified)
MIC [1]: 15.2 µM (≈ 10 µg/mL)

CC1(C)C=Cc2c(ccc(C(=O)/C=C/c3ccccn3)c2O)O1
MIC [1]: 32.6 µM (≈ 10 µg/mL)

CC(C)=CCc1cc(C(=O)/C=C/c2ccc(Cl)cc2)c(O)cc1O
MIC [1]: 146 µM (≈ 50.1 µg/mL)

CC(C)=CCCC1(C)C=Cc2c(ccc(C(=O)/C=C/c3ccc(F)c(F)c3)c2O)O1 (stereo unspecified)
MIC [1]: 22.6 µM (≈ 9.28 µg/mL)

CC(C)=CCCC1(C)C=Cc2c(ccc(C(=O)/C=C/c3cc4cc(C)ccc4nc3Cl)c2O)O1 (stereo unspecified)
MIC [1]: 106 µM (≈ 50.1 µg/mL)

COc1ccc(/C=C/C(=O)c2ccc3c(c2O)C=CC(C)(C)O3)cc1
Activity [2]: <100% | MIC [1]: > 149 µM

CC(C)=CCc1cc(C(=O)/C=C/c2ccc(N(C)C)cc2)c(O)cc1O
MIC [1]: 142 µM (≈ 50.1 µg/mL)

COc1ccccc1/C=C/C(=O)c1cc(CC=C(C)C)c(O)cc1O
MIC [1]: 29.6 µM (≈ 10 µg/mL)

CC1(C)C=Cc2c(ccc(C(=O)/C=C/c3ccc(Cl)cc3Cl)c2O)O1
MIC [1]: 5.34 µM (≈ 2 µg/mL)

COc1ccc(/C=C/C(=O)c2cc(CC=C(C)C)c(O)cc2O)cc1OC
MIC [1]: 27.2 µM (≈ 10 µg/mL)

CCOc1ccc(/C=C/C(=O)c2ccc3c(c2O)C=CC(C)(CCC=C(C)C)O3)cc1 (stereo unspecified)
MIC [1]: 120 µM (≈ 50.1 µg/mL)

COc1ccc(/C=C/C(=O)c2ccc3c(c2O)C=CC(C)(CCC=C(C)C)O3)cc1 (stereo unspecified)
Activity [2]: <100% | MIC [1]: > 124 µM

COc1ccc(/C=C/C(=O)c2ccc3c(c2O)CCC(C)(CCCC(C)C)O3)cc1 (stereo unspecified)
MIC [1]: 123 µM (≈ 50.1 µg/mL)

CC1(C)C=Cc2c(ccc(C(=O)/C=C/c3cc4ccccc4nc3Cl)c2O)O1
MIC [1]: 128 µM (≈ 50.1 µg/mL)

CC(C)=CCCC1(C)C=Cc2c(ccc(C(=O)/C=C/c3cc(Cl)cc(Cl)c3)c2O)O1 (stereo unspecified)
MIC [1]: 113 µM (≈ 50.2 µg/mL)

CC(C)=CCCC1(C)C=Cc2c(ccc(C(=O)/C=C/c3ccc([N+](=O)[O-])cc3)c2O)O1 (stereo unspecified)
MIC [1]: 119 µM (≈ 50.1 µg/mL)

COc1cc(/C=C/C(=O)c2ccc3c(c2O)C=CC(C)(CCC=C(C)C)O3)cc(OC)c1OC (stereo unspecified)
MIC [1]: 21.6 µM (≈ 10 µg/mL)

CCOc1ccc(/C=C/C(=O)c2ccc3c(c2O)C=CC(C)(C)O3)cc1
Activity [2]: <100% | MIC [1]: > 143 µM

CC(=O)Oc1ccc(/C=C/C(=O)c2ccc3c(c2O)C=CC(C)(C)O3)cc1
MIC [1]: 27.5 µM (≈ 10 µg/mL)

CC(C)=CCCC1(C)C=Cc2c(ccc(C(=O)/C=C/c3ccccn3)c2O)O1 (stereo unspecified)
MIC [1]: 26.7 µM (≈ 10 µg/mL)

COc1ccc(CCC(=O)c2ccc3c(c2O)C=CC(C)(C)O3)cc1OC
Activity [2]: <100% | MIC [1]: > 136 µM

COc1cc(OC)c(OC)cc1/C=C/C(=O)c1cc(CC=C(C)C)c(O)cc1O
MIC [1]: 25.1 µM (≈ 10 µg/mL)

CC(C)=CCCC1(C)C=Cc2c(ccc(/C=C/C(=O)c3cccc(C)c3)c2O)O1 (stereo unspecified)
MIC [1]: 25.8 µM (≈ 10 µg/mL)

CC(C)=CCCC1(C)C=Cc2c(ccc(/C=C/C(=O)c3ccc(C)c(C)c3)c2O)O1 (stereo unspecified)
MIC [1]: 24.9 µM (≈ 10 µg/mL)

COc1ccc(/C=C/C(=O)c2ccc3c(c2O)C=CC(C)(CCC=C(C)C)O3)cc1OC (stereo unspecified)
MIC [1]: 115 µM (≈ 50.1 µg/mL)

CC(C)=CCCC1(C)C=Cc2c(ccc(C(=O)/C=C/c3cnc4ccccc4c3)c2O)O1 (stereo unspecified)
MIC [1]: 23.5 µM (≈ 10 µg/mL)

CCOc1cc(/C=C/C(=O)c2ccc3c(c2O)C=CC(C)(C)O3)ccc1F
Activity [2]: <100% | MIC [1]: > 136 µM

COCOc1ccc(/C=C/C(=O)c2cc(CC=C(C)C)c(O)cc2O)cc1
MIC [1]: 27.2 µM (≈ 10 µg/mL)

CC(C)=CCCC1(C)C=Cc2c(ccc(C(=O)/C=C/c3ccc4oc(C(=O)c5ccccc5)cc4c3)c2O)O1 (stereo unspecified)
MIC [1]: 19.3 µM (≈ 10 µg/mL)

CC(C)=CCCC1(C)C=Cc2c(ccc(C(=O)/C=C/c3cc4ccccc4nc3Cl)c2O)O1 (stereo unspecified)
MIC [1]: 109 µM (≈ 50.1 µg/mL)

CC(C)=CCCC1(C)C=Cc2c(ccc(C(=O)/C=C/c3ccc(O)cc3)c2O)O1 (stereo unspecified) [LESPEOL]
MIC [1]: 25.6 µM (≈ 10 µg/mL)

CC1(C)C=Cc2c(ccc(C(=O)/C=C/c3cc(C=O)ccc3O)c2O)O1
MIC [1]: 28.6 µM (≈ 10 µg/mL)

CC(C)CCCC1(C)CCc2c(ccc(C(=O)/C=C/c3cccnc3)c2O)O1 (stereo unspecified)
MIC [1]: 5.27 µM (≈ 2 µg/mL)

CC1(C)C=Cc2c(ccc(C(=O)/C=C/c3ccc(Cl)cc3)c2O)O1
MIC [1]: 147 µM (≈ 50.1 µg/mL)

CC1(C)C=Cc2c(ccc(C(=O)/C=C/c3ccc(C#N)cc3)c2O)O1
Activity [2]: <100% | MIC [1]: > 151 µM

COc1cc(OC)c(OC)cc1/C=C/C(=O)c1ccc2c(c1O)C=CC(C)(C)O2
MIC [1]: 25.2 µM (≈ 10 µg/mL)

CC1(C)C=Cc2c(ccc(C(=O)/C=C/c3ccc(Br)cc3)c2O)O1
MIC [1]: 130 µM (≈ 50.2 µg/mL)

CC1(C)C=Cc2c(ccc(C(=O)CCc3ccc(O)c(O)c3)c2O)O1
MIC [1]: 29.4 µM (≈ 10 µg/mL)

COc1ccc(C(=O)c2cc3cc(/C=C/C(=O)c4ccc5c(c4O)C=CC(C)(CCC=C(C)C)O5)ccc3o2)cc1 (stereo unspecified)
Activity [2]: <100% | MIC [1]: > 91.2 µM

CC1(C)CCc2cc(C(=O)/C=C/c3cccnc3)c(O)cc2O1
MIC [1]: 32.4 µM (≈ 10 µg/mL)

CC(C)=CCCC1(C)C=Cc2c(ccc(C(=O)/C=C/c3cccnc3)c2OCCN2CCCCC2)O1 (stereo unspecified)
MIC [1]: 4.11 µM (≈ 2 µg/mL)

CC(C)=CCCC1(C)C=Cc2c(ccc(C(=O)/C=C/c3ccc(F)cc3)c2O)O1 (stereo unspecified)
MIC [1]: 128 µM (≈ 50.1 µg/mL)

CC(C)=CCCC1(C)C=Cc2c(ccc(C(=O)CCc3cc(C=O)ccc3O)c2O)O1 (stereo unspecified)
MIC [1]: 10.3 µM (≈ 4.33 µg/mL)

COc1ccc(CCC(=O)c2ccc3c(c2O)C=CC(C)(C)O3)cc1
Activity [2]: <100% | MIC [1]: > 148 µM
